Only some compounds are listed: those with a hit (about 4.6% of all), similar ones and a draw of the others.
GPR7 antag: antagonists of human GPR7 (neuropeptides B/W receptor 1); AID 1861; P48145; GPR7-expressing cells, fluorescence antagonist assay; inhibition, % at 4.4 µM; 1.1% of 290,000 active; in the data active = inhibition above about 16%, passing the limit was not always enough;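 note: cells stimulated with the agonist NPW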
Target sequence (P48145 whole entry, looked up): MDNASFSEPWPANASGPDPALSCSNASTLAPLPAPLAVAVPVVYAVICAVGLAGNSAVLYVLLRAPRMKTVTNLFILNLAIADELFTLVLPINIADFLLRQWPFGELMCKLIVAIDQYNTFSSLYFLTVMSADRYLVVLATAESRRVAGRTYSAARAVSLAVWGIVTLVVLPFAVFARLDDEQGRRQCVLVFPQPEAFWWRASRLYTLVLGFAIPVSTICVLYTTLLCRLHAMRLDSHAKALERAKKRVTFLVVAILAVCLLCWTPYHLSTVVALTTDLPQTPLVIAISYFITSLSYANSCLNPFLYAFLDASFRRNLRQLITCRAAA
OX1R antag-1: blocks the human orexin 1 receptor; inhibition, % at 6.6 µM; 1.8% of 330,000 active; OX1R-expressing cells, FRET antagonist read-out; O43613; in the data active = inhibition mostly above about 38%, no sharp cut-off; inactive = mostly below about 40%
OX1R antag-2: antagonists of human orexin 1 receptor | O43613 | CHO/OX1R cells, Fluo-8 calcium fluorescence, orexin A | inhibition, % at 5 µM | 0.43% of 330,000 active | AID 434989;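 active = inhibition above its plate's threshold, mean inhibition of all tested compounds on the plate plus 3 SD, cut at about 37% in these data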
TAAR1 antagonist: human TAAR1 antagonism | 1.5% of 360,000 active | CHO RD-HGA16 TAAR1, Fluo-8 calcium fluorescence, antagonist | inhibition, % at 3 µM | Q96RJ0 | AID 624466;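 active = inhibition above a per-plate cutoff, the mean inhibition of test compounds on that plate plus 3 SD, cut at about 49% in these data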
Target sequence (Q96RJ0 whole entry, looked up): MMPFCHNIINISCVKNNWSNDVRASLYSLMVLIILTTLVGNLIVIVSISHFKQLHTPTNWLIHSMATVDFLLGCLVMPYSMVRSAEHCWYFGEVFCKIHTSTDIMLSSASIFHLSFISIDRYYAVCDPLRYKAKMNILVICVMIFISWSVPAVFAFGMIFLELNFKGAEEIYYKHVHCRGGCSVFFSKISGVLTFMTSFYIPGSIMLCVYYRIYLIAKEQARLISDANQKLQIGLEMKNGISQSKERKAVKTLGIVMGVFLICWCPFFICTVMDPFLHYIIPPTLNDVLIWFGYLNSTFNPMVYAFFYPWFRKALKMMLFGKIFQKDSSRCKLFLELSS
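test system = CHO RD-HGA16 cells bearing hTAAR1 | replication = singlicate | controls = DMSO-only wells and EC80 β-PEA-stimulated wells | reagent = EC80 β-phenethylamine stimulus | read-out basis = percent inhibition of PEA-evoked calcium signal, max/basal emission ratio | schedule = seeding 17-24 h prior, 75-min 37 °C, 30-min RT dye loading | signal = kinetic Fluo-8 calcium fluorescence measurement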
TAAR1 ag: human TAAR1 agonism; AID 624467; Q96RJ0; activation, % at 3 µM; CHO RD-HGA16 TAAR1, Fluo-8 calcium fluorescence; vehicle wells 0%, saturating PEA agonist 100%; 0.99% of 360,000 active;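 active = activation above the mean activation of all test compounds in the run plus 3 SD, cut at about 38% in these data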
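Test system: RD-HGA16 (CHO) cells co-expressing Gα16 and hTAAR1 | Doses: Single dose, 3 µM | Schedule: 17-24 h seeding, 75 min 37 °C dye, 30 min RT | Evaluation: % activation from peak over basal fluorescence ratio, DMSO-to-PEA scaled | Technique: Kinetic Fluo-8 calcium fluorescence | Benchmarks: Low control DMSO, high control PEA (EC100)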
CHO parental Ca: counter-screen: ATP calcium response change in parental CHO cells; parental CHO-K1, ATP-induced calcium, Fluo-8 fluorescence; inhibition, % at 5.6 µM; 0.63% of 330,000 active; AID 463079;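 active = inhibition above that plate's mean sample inhibition plus 3 SD, cut at about 26% in these data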
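Material – parental CHO cells · Reagent – ATP stimulus · Compound – single nominal dose of 5.6 µM per compound · Detection – Fluo-8 fluorescence · Read-out basis – percent inhibition of calcium signal · Controls – ATP-challenged DMSO wells low, unchallenged DMSO wells high · Repeats – no replicates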
OX1R Ca confirm: confirmation of human orexin 1 receptor antagonists; shares compounds with OX1R antag-2; 38% of 1,100 active; CHO/OX1R cells, orexin A calcium Fluo-8 fluorescence; AID 492963; inhibition, % at 5 µM; in the data active = inhibition above about 29%
CHO Ca triplic: counter-screen for OX1R antagonists: effect in parental CHO cells; shares compounds with OX1R antag-2; parental CHO-K1, ATP-induced calcium, Fluo-8 fluorescence; 9.3% of 1,100 active; inhibition, % at 5.6 µM; AID 492965;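 active = inhibition above a per-plate limit, the mean inhibition of that plate's test compounds plus 3 SD, cut at about 25% in these data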
OX1R HTRF confirm: confirmation of human orexin 1 receptor antagonists, HTRF format; inhibition, % at 6.6 µM; shares compounds with OX1R antag-1; AID 492964; OX1R-expressing cells, HTRF antagonist assay; 49% of 1,800 active; in the data active = inhibition above about 55%;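 note: CHO cells expressing OX1R stimulated with orexin A at about EC80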
CHO-K1 HTRF: signal in parental CHO-K1 cells, OX1R antagonist counter-screen; 48% of 1,800 active; HTRF counterscreen; inhibition, % at 6.6 µM; shares compounds with OX1R antag-1; in the data active = inhibition above about 17%
Numbers stand for hits; – = inactive; · = no result shown.

SMILES	GPR7 antag	OX1R antag-1	OX1R antag-2	TAAR1 antagonist	TAAR1 ag	CHO parental Ca	OX1R Ca confirm	CHO Ca triplic	OX1R HTRF confirm	CHO-K1 HTRF
Cc1ccc(NC(=O)c2cccc(S(=O)(=O)N3CCc4ccccc4C3)c2)nc1	·	39.1	–	–	–	–	–	–	–	–
Cc1cccc(OCC(=O)N/N=C\c2cn(C)c3ccccc23)c1	–	45.2	–	–	–	–	–	–	–	–
CC(C)(C)c1ccc(-n2ncc3c2CCCC3NC(=O)c2ccco2)cc1 (configuration not stated)	·	·	·	–	–	·	·	·	·	·
O=C(CN1C(=O)/C(=C\c2cccc(Br)c2)Oc2ccccc21)NCC1CCCO1 (configuration not stated)	–	67.5	–	–	–	–	78.8	–	90.2	–
Cc1cc(=O)[nH]c(SCC(=O)Nc2ccc(Br)cc2)c1C#N	–	92.6	41.6	–	–	–	–	–	–	–
Cc1cc[n+](-c2nc3ccccc3nc2C(=C=[N-])C#N)cc1	–	121.0	–	–	–	–	·	·	–	63.0
CCCCCCCCN1C(=O)[C@@H](CC(=O)NCC23CC4CC(CC(C4)C2)C3)C[C@@]2(C(=O)OC)C1=C[C@H](C(C)(C)C)O[C@@H]2C	·	·	·	–	–	·	·	·	·	·
COc1ccc(CN(C(=O)c2snc(C(N)=O)c2N)C(C)C(=O)NCc2ccc(F)cc2)cc1 (configuration not stated)	–	–	–	–	–	–	·	·	·	·
Cc1ccccc1N(CC(=O)NC1CCCCC1)C(=O)CNC(=O)c1cccs1	–	–	–	–	–	–	·	·	·	·
Cc1cc2cc3c(cc2nc1SCc1ccccn1)OCCO3	–	–	–	–	–	–	·	·	·	·
O=C(COc1ccccc1F)Nc1cc(S(=O)(=O)Nc2cccc(Cl)c2)ccc1O	·	40.1	75.0	–	–	–	42.3	–	61.3	–
Cc1ccc(NC2CCCN(C(=O)c3cccc(-c4ncc[nH]4)c3)C2)cc1C (configuration not stated)	–	92.8	–	–	–	–	65.2	–	91.6	–
CC1CC(C)CN(C(=O)c2cc(-c3ccncc3)nc3ccccc23)C1 (configuration not stated)	·	–	–	–	–	–	·	·	·	·
CCc1ccc(/C=C2/Sc3ccccc3N(CC(=O)NCC3CCCO3)C2=O)cc1 (configuration not stated)	–	95.1	84.2	–	–	–	44.9	–	86.9	–
CC(C)(C)NC(=O)COC(=O)c1ccccc1NC(=O)c1ccco1	–	–	–	–	–	–	·	·	·	·
Cc1noc(C)c1COC(=O)c1ccc2c(c1)S(=O)(=O)c1ccccc1C2=O	–	111.0	59.4	–	–	–	64.7	–	102.3	17.3
COC(=O)[C@]12C[C@H](CC(=O)N3CCCC3)C(=O)N(Cc3ccc4c(c3)OCO4)C1=C[C@H](C(C)(C)C)O[C@@H]2C	·	·	·	–	–	·	·	·	·	·
Cc1ccc2sc3ccc(NC(=O)c4ccccc4Cl)cc3c(=O)c2c1	–	71.2	–	–	–	–	–	–	72.1	18.2
O=C1N(c2ccccc2)c2ccccc2[C@]12C[C@H](O)CO2	·	·	·	–	–	·	·	·	·	·
CCCSc1nnc(NC(=O)Nc2ccc(F)cc2)s1	–	76.7	–	–	–	–	–	–	–	–
CCC(C)(C)NC(=O)CN(C(=O)c1csnn1)c1ccccc1-c1ccccc1	–	86.9	71.8	–	–	–	32.4	–	83.7	–
CC(C)(C)c1ccc(CC(=O)N2CCC2(C)C(=O)NS(=O)(=O)c2ccc(F)cc2F)cc1 (configuration not stated)	·	·	·	–	–	·	·	·	·	·
COc1ccc(CCC(=O)Nc2ccc(OC)c(S(=O)(=O)N3CCCCC3)c2)cc1OC	·	–	–	–	–	–	·	·	·	·
Cc1cc(-c2ccc(N3CCOCC3)cc2)nc2ccccc12	–	91.0	–	–	–	–	54.3	–	93.0	–
CC(C)c1ccc(CNc2ccc([N+](=O)[O-])cn2)cc1	–	–	–	–	–	–	·	·	·	·
SMILES	GPR7 antag	OX1R antag-1	OX1R antag-2	TAAR1 antagonist	TAAR1 ag	CHO parental Ca	OX1R Ca confirm	CHO Ca triplic	OX1R HTRF confirm	CHO-K1 HTRF
O=c1[nH]c(Sc2ccc([N+](=O)[O-])cc2[N+](=O)[O-])nc2ccccc12	·	–	–	–	–	–	·	·	·	·
COc1ccc(NC(=O)C(=O)Nc2cccc3cccnc23)cc1OC	–	81	53	–	–	–	61	–	93	–
N#CCC(=O)Nc1ccc(C(=O)Nc2ccc3c(c2)OCO3)cc1	·	67.3	67.0	–	–	–	–	–	–	–
Fc1cccc2sc(Nc3nc4cc5c(cc4s3)OCO5)nc12	–	76	41	–	–	–	–	–	59	–
COc1ccc(-c2nn(-c3ccccc3)cc2C(=O)Nc2nccs2)cc1	–	–	–	–	–	–	·	·	·	·
Cc1ccc(OCCNS(=O)(=O)c2ccc(N3CCCC3=O)cc2)cc1	–	–	–	–	–	–	·	·	·	·
O=C1CCCc2[nH]c3cccc(/C(=C/c4ccccc4)c4ccccc4)c3c21	–	–	–	–	–	–	–	–	·	·
Cn1c(NCc2cccnc2)nc2cc(-c3ccc(C(=O)N4CCOCC4)cc3)sc2c1=O	·	·	·	–	–	·	·	·	·	·
COc1ccc(/C=C2\N=C(C)OC2=O)cc1OC(C)=O	–	·	·	–	–	·	·	·	·	·
CC(=O)N1CCN(c2ccccc2NC(=O)COc2ccccc2C)CC1	–	–	–	–	–	–	·	·	·	·
COc1ccc(OC)c(S(=O)(=O)NCC(c2ccco2)N2CCc3ccccc32)c1 (configuration not stated)	·	90	74	–	–	–	79	–	89	–
COc1ccc(OCC(=O)NNc2c3ccccc3nc3ccccc23)cc1	–	101.8	41.1	58.6	–	–	–	–	–	–
CCOc1ccc(-c2nc(CSCC(=O)N3CCN(C(=O)c4ccco4)CC3)c(C)o2)cc1	–	–	–	–	–	–	·	·	·	·
CNc1ncnc2c1ncn2[C@H]1CN(Cc2cccc3ccccc23)C[C@@H](CO)O1	·	·	·	–	–	·	·	·	·	·
COc1ccc(C(C)=O)c2c(O)cccc12	–	–	–	–	–	–	–	–	·	·
O=C(c1cccc(Cl)c1)N1CCN(c2ccc3c(c2)C2CC3CCN2C(=O)OCc2ccccc2)CC1 (configuration not stated)	·	·	·	–	–	·	·	·	·	·
Fc1ccc(N/N=C/c2ccncc2)c(F)c1	–	–	–	–	–	–	·	·	·	·

Assay outcomes (PubChem BioAssay)
